How the values were obtained:
[1] = system: HSV-1; settings: cited from earlier work
[2] = system: HSV-2; settings: cited from earlier work
[3] = system: LdNH; experiment: NMR Saturation Transfer Difference; format: binding, Leishmania donovani; settings: 100 μM LdNH, 2 mM compound, 2 s saturation time
Procedure, shortened: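 STD spectra acquired in alternating scans, on-resonance at −1 ppm and off-resonance at 20 ppm. DPFGSE water suppression, 2 s saturation time, 1024 scans.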

[4] = system: amastigote parasite Leishmania amazonensis; settings: cited from earlier work

Row | STD signals in presence of LdNH [3] | Structure (SMILES) | anti-viral activity EC50 [1] | anti-viral activity EC50 [2] | leishmanicidal activity IC50 [4] | IC50 ([4]; read-out: leishmanicidal activity IC50, value in brackets)
1 | much more intense | C[C@@H]1O[C@@H](Oc2c(-c3ccc(O)cc3)oc3cc(O)cc(O)c3c2=O)[C@H](O[C@@H]2OC[C@@H](O)[C@H](O)[C@H]2O)[C@H](O)[C@H]1O [compound 2, kaempferol 3-O-β-D-xylopyranosyl-(1→2)-α-L-rhamnopyranoside] | 7.4 µg/mL | 9.0 µg/mL | – | –
2 | only weak resonances | C[C@@H]1O[C@@H](Oc2c(-c3ccc(O)cc3)oc3cc(O)cc(O)c3c2=O)[C@H](O)[C@H](O)[C@H]1O [compound 1, kaempferol 3-O-α-L-rhamnopyranoside] | – | – | 70 µg/mL | 162 µM

Reference: publication PMC9065027 (RSC Advances, 2019)
